Here are results for 31 compounds from ChEMBL document CHEMBL1143603, “Identification and characterization of novel benzil (diphenylethane-1,2-dione) analogues as inhibitors of mammalian carboxylesterases” (J Med Chem, 2005).

Bounds are passed on as bounds.

One assay has as its target Cholinesterase (Homo sapiens, UniProt P06276). As to the kind of experiment: Inhibition constant against human Butyrylcholinesterase (hBuChE) using butyrylthiocholine (BuTCh) as substrate.
Assay [1] deals with T1, Liver carboxylesterase 1 (Oryctolagus cuniculus, UniProt P12337).
T1 sequence (P12337 whole entry): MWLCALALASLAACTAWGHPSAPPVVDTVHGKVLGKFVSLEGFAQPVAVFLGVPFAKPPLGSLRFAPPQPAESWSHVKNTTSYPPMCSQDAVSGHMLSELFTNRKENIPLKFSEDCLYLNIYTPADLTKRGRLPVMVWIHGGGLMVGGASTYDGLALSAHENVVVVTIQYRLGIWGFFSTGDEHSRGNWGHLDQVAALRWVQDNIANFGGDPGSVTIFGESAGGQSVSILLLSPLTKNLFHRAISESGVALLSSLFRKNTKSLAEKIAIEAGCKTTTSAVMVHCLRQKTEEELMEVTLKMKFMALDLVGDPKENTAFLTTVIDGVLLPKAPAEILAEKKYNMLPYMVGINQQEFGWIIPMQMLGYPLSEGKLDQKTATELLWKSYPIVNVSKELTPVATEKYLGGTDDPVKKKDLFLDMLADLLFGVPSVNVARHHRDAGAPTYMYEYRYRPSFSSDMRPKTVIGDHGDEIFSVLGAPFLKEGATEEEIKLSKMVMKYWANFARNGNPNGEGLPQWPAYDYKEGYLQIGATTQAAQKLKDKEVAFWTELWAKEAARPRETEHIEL
As to the kind of experiment: Inhibition constant against rabbit liver carboxylesterase (rCE) using nitrophenyl acetate (o-NPA) as substrate. In a few lines:
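Pure rCE prepared per earlier work. Spectrophotometric multiwell assay with 3mM o-NPA. Inhibitor and substrate were dispensed first, then enzyme was added. A420 was read every 15 s for 5 min and compared with no-inhibitor wells. Inhibitor range started at 1 pM. Duplicates, with 50 µM BNPP and DMSO/no-enzyme controls. Ki came from a partially competitive inhibition equation fit.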

The target of assay [2] is T2, Liver carboxylesterase 1 (Homo sapiens, UniProt P23141).
T2 sequence (P23141 whole entry): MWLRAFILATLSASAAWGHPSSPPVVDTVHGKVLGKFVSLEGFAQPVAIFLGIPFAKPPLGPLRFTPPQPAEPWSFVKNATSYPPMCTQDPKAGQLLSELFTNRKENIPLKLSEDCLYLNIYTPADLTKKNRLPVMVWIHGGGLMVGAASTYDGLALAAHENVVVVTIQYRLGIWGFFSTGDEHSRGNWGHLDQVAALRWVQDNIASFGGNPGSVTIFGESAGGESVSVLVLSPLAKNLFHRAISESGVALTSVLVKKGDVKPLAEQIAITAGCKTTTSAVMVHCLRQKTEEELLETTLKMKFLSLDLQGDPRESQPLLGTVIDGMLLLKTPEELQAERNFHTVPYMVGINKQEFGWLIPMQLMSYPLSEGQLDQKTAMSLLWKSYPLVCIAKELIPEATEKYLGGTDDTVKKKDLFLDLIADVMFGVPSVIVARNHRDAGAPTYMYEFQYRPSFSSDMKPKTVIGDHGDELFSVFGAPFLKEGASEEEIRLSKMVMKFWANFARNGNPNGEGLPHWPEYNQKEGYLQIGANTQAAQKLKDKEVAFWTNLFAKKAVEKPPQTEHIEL
In words: Inhibition constant against human liver carboxylesterase 1 (hCE1) using nitrophenyl acetate (o-NPA) as substrate.

In another assay the target is T3, Cocaine esterase (Homo sapiens, UniProt O00748).
T3 sequence (O00748 whole entry): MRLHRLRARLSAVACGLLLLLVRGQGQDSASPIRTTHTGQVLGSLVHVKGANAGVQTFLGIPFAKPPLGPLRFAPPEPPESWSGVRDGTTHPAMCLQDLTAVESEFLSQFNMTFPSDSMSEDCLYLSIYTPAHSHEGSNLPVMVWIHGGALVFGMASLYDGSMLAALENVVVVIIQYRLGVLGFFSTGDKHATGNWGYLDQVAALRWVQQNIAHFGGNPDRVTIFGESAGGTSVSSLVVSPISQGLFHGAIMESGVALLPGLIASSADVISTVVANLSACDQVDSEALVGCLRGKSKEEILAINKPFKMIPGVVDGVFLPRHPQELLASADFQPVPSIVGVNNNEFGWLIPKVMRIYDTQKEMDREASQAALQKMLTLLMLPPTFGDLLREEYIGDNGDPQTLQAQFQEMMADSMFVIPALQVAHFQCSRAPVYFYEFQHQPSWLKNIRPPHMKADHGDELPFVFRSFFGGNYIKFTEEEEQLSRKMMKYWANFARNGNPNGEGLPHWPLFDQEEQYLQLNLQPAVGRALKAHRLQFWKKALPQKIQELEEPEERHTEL
As to the kind of experiment: Inhibition constant against human intestinal carboxylesterase 2 (hiCE) using nitrophenyl acetate (o-NPA) as substrate.

The target of the next assay is Acetylcholinesterase (Homo sapiens, UniProt P22303). As to the kind of experiment: Inhibition constant against human Acetylcholinesterase (hAcChE) using acetylthiocholine (AcTCh) as substrate.
Sequence of Acetylcholinesterase (P22303 whole entry): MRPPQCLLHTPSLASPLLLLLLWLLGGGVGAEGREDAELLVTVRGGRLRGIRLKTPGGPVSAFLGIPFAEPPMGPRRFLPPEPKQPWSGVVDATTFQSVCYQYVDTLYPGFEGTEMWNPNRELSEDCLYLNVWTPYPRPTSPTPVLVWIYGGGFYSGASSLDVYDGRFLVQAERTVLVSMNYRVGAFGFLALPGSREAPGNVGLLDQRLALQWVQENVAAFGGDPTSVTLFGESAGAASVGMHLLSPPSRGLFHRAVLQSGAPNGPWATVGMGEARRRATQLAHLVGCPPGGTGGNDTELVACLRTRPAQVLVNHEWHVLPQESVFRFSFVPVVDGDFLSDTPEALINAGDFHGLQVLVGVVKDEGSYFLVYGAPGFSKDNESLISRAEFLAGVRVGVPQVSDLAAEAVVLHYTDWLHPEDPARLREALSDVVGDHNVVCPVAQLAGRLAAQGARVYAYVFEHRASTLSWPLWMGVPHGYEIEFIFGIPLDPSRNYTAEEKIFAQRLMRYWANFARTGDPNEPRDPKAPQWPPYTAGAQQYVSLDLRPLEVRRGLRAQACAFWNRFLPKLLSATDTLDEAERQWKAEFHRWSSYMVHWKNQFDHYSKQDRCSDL

Sequence of Cholinesterase (P06276 whole entry): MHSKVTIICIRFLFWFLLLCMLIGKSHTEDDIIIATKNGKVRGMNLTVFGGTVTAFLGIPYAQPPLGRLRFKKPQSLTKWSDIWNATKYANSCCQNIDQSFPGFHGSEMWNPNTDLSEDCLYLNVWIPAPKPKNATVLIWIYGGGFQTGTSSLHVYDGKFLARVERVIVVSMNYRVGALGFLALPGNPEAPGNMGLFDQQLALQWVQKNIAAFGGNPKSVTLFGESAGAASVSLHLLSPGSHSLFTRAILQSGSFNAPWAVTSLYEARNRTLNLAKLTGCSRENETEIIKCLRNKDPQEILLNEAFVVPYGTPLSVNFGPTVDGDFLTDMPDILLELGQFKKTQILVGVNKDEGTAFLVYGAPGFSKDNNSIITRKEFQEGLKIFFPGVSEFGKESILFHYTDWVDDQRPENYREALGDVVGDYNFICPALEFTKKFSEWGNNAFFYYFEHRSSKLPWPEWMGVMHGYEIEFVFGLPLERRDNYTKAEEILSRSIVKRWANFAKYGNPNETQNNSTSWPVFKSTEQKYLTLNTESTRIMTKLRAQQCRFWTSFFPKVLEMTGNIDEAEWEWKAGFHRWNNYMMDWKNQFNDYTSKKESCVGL

The term Ki denotes a dissociation constant, usually derived from enzyme kinetics or from competition with a known ligand. A high value points to a looser hold on the target. As to `O=C1CCCCC1=O`, the Ki on Cholinesterase, on Liver carboxylesterase 1 [1], on Liver carboxylesterase 1 [2], at Cocaine esterase and on Acetylcholinesterase was more than 100 µM in each case.

For the compound `[O-][S+](Cc1ccccc1)Cc1ccccc1`, the Ki at Cholinesterase, on Liver carboxylesterase 1 [1], on Liver carboxylesterase 1 [2], on Cocaine esterase and on Acetylcholinesterase was more than 100 µM throughout.

Take `CC1CCCC(=O)C1=O` (centres undefined): the Ki at Cholinesterase, at Liver carboxylesterase 1 [1], on Liver carboxylesterase 1 [2], at Cocaine esterase and on Acetylcholinesterase was more than 100 µM throughout.

For the compound `CC(=O)CC(C)=O`, the Ki at Cholinesterase, at Liver carboxylesterase 1 [1], on Liver carboxylesterase 1 [2], on Cocaine esterase and on Acetylcholinesterase was more than 100 µM throughout.

`CN(C)c1ccc(C(=O)C(=O)c2ccc(N(C)C)cc2)cc1` came in with a Ki at Liver carboxylesterase 1 [1] of 2.15 µM.

Consider `CC1C(=O)CCCC1=O`, for which the Ki on Cholinesterase, on Liver carboxylesterase 1 [1], at Liver carboxylesterase 1 [2], on Cocaine esterase and at Acetylcholinesterase was more than 100 µM throughout.

Turning to `CC1CC(C)(C)CC(=O)C1=O` (centres undefined), the inhibition constant Ki on Cholinesterase, on Liver carboxylesterase 1 [1], at Liver carboxylesterase 1 [2], on Cocaine esterase and at Acetylcholinesterase was more than 100 µM throughout.

As for `CC(=O)C(=O)c1ccccc1`, the Ki was more than 100 µM at Cholinesterase, 4.93 µM on Liver carboxylesterase 1 [1], 5.27 µM at Liver carboxylesterase 1 [2] and more than 100 µM at Acetylcholinesterase.

`CN(C)c1ccc(C(O)C(=O)c2ccccc2)cc1` (centres undefined): the inhibition constant Ki on Cholinesterase, on Liver carboxylesterase 1 [1], at Liver carboxylesterase 1 [2], on Cocaine esterase and at Acetylcholinesterase was more than 100 µM throughout.

As to `O=C(O)c1ccc(C(=O)c2ccccc2)cc1`, the Ki on Cholinesterase, at Liver carboxylesterase 1 [1], on Liver carboxylesterase 1 [2], at Cocaine esterase and on Acetylcholinesterase was more than 100 µM each time.

In the case of `CC1NC(=O)C(=O)OC1C` (centres undefined), the Ki on Cholinesterase, at Liver carboxylesterase 1 [1], at Liver carboxylesterase 1 [2], at Cocaine esterase and at Acetylcholinesterase was more than 100 µM throughout.

In the case of `CC1C(=O)CCC1=O`, the Ki on Cholinesterase, on Liver carboxylesterase 1 [1], on Liver carboxylesterase 1 [2], at Cocaine esterase and at Acetylcholinesterase was more than 100 µM in each case.

For the compound `CC(=O)CCC(=O)c1ccccc1`, the Ki on Cholinesterase, at Liver carboxylesterase 1 [1], on Liver carboxylesterase 1 [2], on Cocaine esterase and at Acetylcholinesterase was more than 100 µM in each case.

Consider `O=C1CCCC(=O)C1`, for which the Ki at Cholinesterase, on Liver carboxylesterase 1 [1], at Liver carboxylesterase 1 [2], on Cocaine esterase and on Acetylcholinesterase was more than 100 µM each time.

As for `CCCCC(=O)C(C)=O`, the Ki is more than 100 µM on Cholinesterase; more than 100 µM on Liver carboxylesterase 1 [1]; 16.9 µM on Liver carboxylesterase 1 [2]; more than 100 µM on Cocaine esterase; more than 100 µM on Acetylcholinesterase.

As for `O=C1C(=O)C(Cl)=C(Cl)C(Cl)=C1Cl`, the Ki worked out at 3.2 µM on Cholinesterase; 1.03 µM at Liver carboxylesterase 1 [1]; 5.44 µM at Liver carboxylesterase 1 [2]; 0.875 µM at Cocaine esterase; 1.67 µM at Acetylcholinesterase.

For `COC(OC)(C(=O)c1ccccc1)c1ccccc1`, the Ki on Cholinesterase is more than 100 µM; on Liver carboxylesterase 1 [1] it was more than 100 µM; at Liver carboxylesterase 1 [2] it was 15.3 µM; at Cocaine esterase it was more than 100 µM; on Acetylcholinesterase, more than 100 µM.

For `O=S(=O)(Cc1ccccc1)Cc1ccccc1`, the Ki at Cholinesterase, on Liver carboxylesterase 1 [1], on Liver carboxylesterase 1 [2], on Cocaine esterase and at Acetylcholinesterase was more than 100 µM each time.

Take `CC(C)(C)C1=CC(=O)C(=O)C(C(C)(C)C)=C1`: the Ki is more than 100 µM at Cholinesterase; 0.736 µM on Liver carboxylesterase 1 [1]; 0.0886 µM at Liver carboxylesterase 1 [2]; 1.35 µM on Cocaine esterase; more than 100 µM at Acetylcholinesterase.

Take `OC(c1ccccc1)C(O)c1ccccc1` (centres undefined): the Ki on Cholinesterase, at Liver carboxylesterase 1 [1], on Liver carboxylesterase 1 [2], at Cocaine esterase and at Acetylcholinesterase was more than 100 µM throughout.

Take `COc1ccc(C(=O)C(O)c2ccc(OC)cc2)cc1` (centres undefined): the Ki on Cholinesterase was more than 100 µM; on Liver carboxylesterase 1 [1], 13.9 µM; on Liver carboxylesterase 1 [2] it was more than 100 µM; on Cocaine esterase, more than 100 µM; at Acetylcholinesterase, more than 100 µM.

`CC1CCC(=O)C1=O` (centres undefined): the Ki on Cholinesterase is more than 100 µM; on Liver carboxylesterase 1 [1] it was 15.7 µM; on Liver carboxylesterase 1 [2], more than 100 µM; on Cocaine esterase, more than 100 µM; at Acetylcholinesterase, more than 100 µM.

Regarding `Oc1nc2cc(Cl)c(Cl)cc2nc1O` [2,3-DIHYDROXY-6,7-DICHLOROQUINOXALINE], the Ki at Cholinesterase, on Liver carboxylesterase 1 [1], on Liver carboxylesterase 1 [2], on Cocaine esterase and on Acetylcholinesterase was more than 100 µM throughout.

Take `CCC(=O)C(C)=O` [2,3-PENTANEDIONE]: the Ki on Cholinesterase, at Liver carboxylesterase 1 [1], on Liver carboxylesterase 1 [2], at Cocaine esterase and at Acetylcholinesterase was more than 100 µM each time.

In turn, `O=C(c1ccccc1)C(O)c1ccccc1` (centres undefined) [BENZOIN] came in with an inhibitory constant (Ki) on Liver carboxylesterase 1 [1] of more than 100 µM.

Consider `O=C(c1ccccc1)c1ccccc1` [BENZOPHENONE], for which the Ki at Cholinesterase, at Liver carboxylesterase 1 [1], on Liver carboxylesterase 1 [2] and at Cocaine esterase was more than 100 µM in each case.

`O=C1C=CC(=O)C=C1` [BENZOQUINONE]: the Ki at Cholinesterase is 2.05 µM; at Liver carboxylesterase 1 [1], more than 100 µM; at Liver carboxylesterase 1 [2], more than 100 µM; on Cocaine esterase, more than 100 µM; on Acetylcholinesterase, 0.955 µM.

Regarding `O=S(=O)(Cc1ccccc1)c1ccccc1` [BENZYLSULFONYLBENZENE], the Ki on Cholinesterase, on Liver carboxylesterase 1 [1], at Liver carboxylesterase 1 [2], on Cocaine esterase and at Acetylcholinesterase was more than 100 µM throughout.

For the compound `CC(=O)C(C)=O` [BUTANEDIONE], the Ki at Cholinesterase, on Liver carboxylesterase 1 [1], on Liver carboxylesterase 1 [2], on Cocaine esterase and on Acetylcholinesterase was more than 100 µM throughout.

In the case of `O=C1C(Cl)=C(Cl)C(=O)C(Cl)=C1Cl` [CHLORANIL], the Ki on Cholinesterase turned out to be 0.268 µM; at Liver carboxylesterase 1 [1], 0.0548 µM; on Liver carboxylesterase 1 [2], 0.0839 µM; on Acetylcholinesterase it was 0.163 µM.

Take `O=C(CC(=O)c1ccccc1)c1ccccc1` [DIBENZOYLMETHANE]: the Ki at Cholinesterase is more than 100 µM; on Liver carboxylesterase 1 [1], 3.95 µM; on Liver carboxylesterase 1 [2], 26 µM; at Cocaine esterase it was more than 100 µM; on Acetylcholinesterase, more than 100 µM.
